Laboratory results published in ChEMBL document CHEMBL1131230 (J Med Chem, 1998).
pEC50, pIC50: −log10 of the molar value.

Legend:
[1] = biological target: GABA-A receptor; anion channel; assay: Inhibition of [35S]TBPS binding to GABA-A receptor in rat cerebral cortex.; assay type: tissue-based
Procedure, shortened: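 Unwashed cortical membranes from male Sprague-Dawley rats (180-200 g), homogenized in 50 mM Tris-citrate pH 7.4 with […], centrifuged at 20000g and resuspended in buffer. Final 1 nM [35S]TBPS with 0.20-0.25 mg protein and NaCl, 90 min at 25 °C, then GF/B filtration and scintillation counting. Nonspecific binding defined with 100 µM picrotoxin.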

[2] = Partition coefficient (logP); assay type: physicochemical; settings: octanol/water
[3] = biological target: T1, GABA A receptor alpha-1/beta-1/gamma-2 (Homo sapiens, UniProt P14867+P18505+P18507); assay: Modulation of GABA-induced chloride currents in Xenopus laevis oocytes expressing human alpha-1-beta-1-gamma-2 GABA-A receptor subunits; assay type: functional, cell-based, Oocyte
T1 sequence (P14867 whole entry): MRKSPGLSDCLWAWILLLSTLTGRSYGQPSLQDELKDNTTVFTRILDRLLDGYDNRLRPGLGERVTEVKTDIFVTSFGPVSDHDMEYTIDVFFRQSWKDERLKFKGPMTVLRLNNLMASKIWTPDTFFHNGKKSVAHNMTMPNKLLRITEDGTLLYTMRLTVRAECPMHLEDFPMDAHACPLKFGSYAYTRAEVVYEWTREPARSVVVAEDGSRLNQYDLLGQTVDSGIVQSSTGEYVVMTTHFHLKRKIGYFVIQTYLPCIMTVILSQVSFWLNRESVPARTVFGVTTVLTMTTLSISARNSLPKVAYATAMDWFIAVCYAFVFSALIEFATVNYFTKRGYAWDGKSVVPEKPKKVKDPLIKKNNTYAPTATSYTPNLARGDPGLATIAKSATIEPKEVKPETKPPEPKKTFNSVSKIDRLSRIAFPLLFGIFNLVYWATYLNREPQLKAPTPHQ
T1 sequence (P18507 whole entry): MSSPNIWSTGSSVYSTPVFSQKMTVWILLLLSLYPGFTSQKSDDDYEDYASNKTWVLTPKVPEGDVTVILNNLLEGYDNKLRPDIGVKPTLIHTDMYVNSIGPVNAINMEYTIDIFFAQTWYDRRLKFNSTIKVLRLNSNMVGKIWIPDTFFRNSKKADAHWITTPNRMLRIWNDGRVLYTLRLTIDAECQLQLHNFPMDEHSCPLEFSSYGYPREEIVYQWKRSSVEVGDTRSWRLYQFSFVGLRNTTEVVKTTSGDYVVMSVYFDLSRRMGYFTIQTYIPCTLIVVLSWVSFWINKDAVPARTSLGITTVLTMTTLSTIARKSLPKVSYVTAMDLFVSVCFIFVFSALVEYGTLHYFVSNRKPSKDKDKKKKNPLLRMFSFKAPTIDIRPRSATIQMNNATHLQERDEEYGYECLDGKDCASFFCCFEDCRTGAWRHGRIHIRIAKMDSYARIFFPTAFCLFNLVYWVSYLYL
T1 sequence (P18505 whole entry): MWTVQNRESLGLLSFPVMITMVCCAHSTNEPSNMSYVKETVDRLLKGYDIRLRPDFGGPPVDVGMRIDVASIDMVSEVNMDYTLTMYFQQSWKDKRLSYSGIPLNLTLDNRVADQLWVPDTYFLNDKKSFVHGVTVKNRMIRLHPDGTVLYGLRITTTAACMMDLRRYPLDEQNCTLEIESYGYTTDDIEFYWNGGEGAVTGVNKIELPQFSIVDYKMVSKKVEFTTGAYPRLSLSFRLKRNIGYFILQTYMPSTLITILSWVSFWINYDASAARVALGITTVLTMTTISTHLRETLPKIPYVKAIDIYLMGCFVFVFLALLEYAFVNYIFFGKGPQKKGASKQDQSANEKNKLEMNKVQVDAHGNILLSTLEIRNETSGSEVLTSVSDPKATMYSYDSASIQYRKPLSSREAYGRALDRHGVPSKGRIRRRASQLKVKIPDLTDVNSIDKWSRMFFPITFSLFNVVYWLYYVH
Procedure, shortened: (§1)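 Human α1, β1 and γ2 subunit cDNAs in pCDM8 (1.5 ng/30 nL) injected into nuclei of defolliculated stage V-VI Xenopus oocytes, which were cultured at 19 °C in supplemented MBS. Recording by two-electrode voltage clamp at -70 mV about 24 h after injection, with MBS perfusion at room temperature. Compounds came from 10 mM DMSO stocks diluted in MBS. Responses were normalized to a GABA control response, either EC20 or 10 mM GABA.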

[4] = biological target: T2, GABA A receptor alpha-1/beta-1/gamma-2 (Homo sapiens) (UniProt P14867+P18507+P18505); assay: Direct activation of chloride currents (percentage of 10 mM GABA response) in Xenopus laevis oocytes expressing human alpha-1-beta-1-gamma-2 GABA-A receptor subunits; assay type: functional, cell-based; settings: Oocyte; procedure, shortened: as §1
[5] = biological target: T1, GABA A receptor alpha-1/beta-1/gamma-2; assay: Direct activation of chloride current in Xenopus laevis oocytes expressing human alpha-1-beta-1-gamma-2 GABA-A receptor subunits; assay type: functional, cell-based, Oocyte; procedure, shortened: as §1
[6] = biological target: T2, GABA A receptor alpha-1/beta-1/gamma-2 (Homo sapiens); assay: Modulation of GABA-induced chloride currents (percentage of GABA EC20 response) against human alpha-1-beta-1-gamma-2 GABA-A receptor subunits expressed in Xenopus laevis oocytes; assay type: functional, cell-based; settings: Oocyte; procedure, shortened: as §1
[7] = tested on: GABA-A receptor; anion channel; assay: In vitro inhibition of [35S]TBPS binding to Gamma-aminobutyric acid A (GABA-A) receptor of rat cerebral cortex (No displacement); assay type: tissue-based

CCN(CC)CC(=O)Oc1c(C(C)C)cccc1C(C)C
pIC50 [1]: 4.66

CC(C)c1cc(CN(C)C)cc(C(C)C)c1O
logP [2]: 2.5 | pIC50 [1]: 3.13

COC(=O)c1cccc(C(C)C)c1O
pIC50 [1]: 4.40

CC(C)c1cc(Br)cc(C(C)C)c1O
logP [2]: 5.49 | pIC50 [1]: 5.97 | pEC50 [3]: 4.92 | Max activation [4]: 34% | pEC50 [5]: 4.42 | Max potentiation [6]: 223%

CCCN(CCC)CC(=O)Oc1c(C(C)C)cccc1C(C)C
IC50 [7]: Not Active

CC(C)c1cc(N)cc(C(C)C)c1O
logP [2]: 3.1 | pIC50 [1]: 4.63

CC(C)c1cccc(C(=O)O)c1O
IC50 [7]: Not Active

CC(C)c1cccc(C(C)C)c1OC(=O)c1ccccc1
pIC50 [1]: 4.82

CC(C)c1cc([N+](C)(C)C)cc(C(C)C)c1O.[I-]
IC50 [7]: Not Active

CC(C)c1cc(N(C)C)cc(C(C)C)c1O
logP [2]: 4.52 | pIC50 [1]: 5.24

CC(C)c1cc(I)cc(C(C)C)c1O
logP [2]: 5.75 | pIC50 [1]: 5.92 | pEC50 [3]: 4.92 | Max activation [4]: 36% | pEC50 [5]: 4.29 | Max potentiation [6]: 311%

CC(=O)Oc1c(C(C)C)cccc1C(C)C
pIC50 [1]: 5.07

CC(=O)Nc1cc(C(C)C)c(O)c(C(C)C)c1
IC50 [7]: Not Active

CC(C)c1cccc(C(C)C)c1O [PROPOFOL]
logP [2]: 4.33 | pEC50 [3]: 5.10 | Max activation [4]: 38% | pEC50 [5]: 4.36 | Max potentiation [6]: 296%

CC(C)c1cc(C=O)cc(C(C)C)c1O
logP [2]: 4.3 | pIC50 [1]: 5.24

CC(C)c1cc(Cl)cc(C(C)C)c1O
logP [2]: 5.34 | pIC50 [1]: 5.84 | pEC50 [3]: 5.00 | Max activation [4]: 37% | pEC50 [5]: 4.42 | Max potentiation [6]: 205%

CC(C)c1cc(C(=O)c2ccccc2)cc(C(C)C)c1O
logP [2]: 5.91 | pIC50 [1]: 6.07 | pEC50 [3]: 5.05 | Max activation [4]: 41% | pEC50 [5]: 4.33 | Max potentiation [6]: 220%

CC(C)c1cc(NC(=O)C(F)(F)F)cc(C(C)C)c1O
logP [2]: 4.46 | pIC50 [1]: 4.85

CC(C)c1cc([N+](=O)[O-])cc(C(C)C)c1O
logP [2]: 4.71 | pIC50 [1]: 5.71

COc1c(C(C)C)cccc1C(C)C
pIC50 [1]: 4.43

COC(CNCC(=O)Oc1c(C(C)C)cccc1C(C)C)OC
pIC50 [1]: 4.81

CC(C)c1cccc(C(C)C)c1OC(=O)CN1CCCC1
pIC50 [1]: 5.19

COS(=O)(=O)c1cc(C(C)C)c(O)c(C(C)C)c1
logP [2]: 3.7 | pIC50 [1]: 5.03

CC(C)c1cc(NS(C)(=O)=O)cc(C(C)C)c1O
logP [2]: 3.14 | pIC50 [1]: 3.88

CC(C)c1cccc(C(C)C)c1OC(=O)CN1CCOCC1
IC50 [7]: Not Active
